According to PubChem BioAssay:
Inconclusive results are not listed. The source made the active and inactive calls.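 The calls were made as follows, unless noted: active = viability increase at or above a cutoff of the median across tested compounds plus 3 SD (cut at about 8.5% in these data, passing the limit was not always enough); inconclusive = some gains above the cutoff, reason not given; inactive = the rest.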

Assays:
[1] = S. cerevisiae growth inhibition in permissive medium (OD615), pilot counter-assay for S. cerevisiae lifespan shortening project, permissive growth control (AID 705;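 active = growth inhibition above 25% in both replicates, a cutoff set 3 SD above the mean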); details: OD615, 24 h, at 10 µM, stronger effect = higher value
In short: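 System: S. cerevisiae with engineered DeaD lifespan system / Measured by: absorbance (optical density) at 615 nm / Read-out: reduction in yeast growth (OD615) / Times: 4 h cell pre-growth, 24 h exposure at 30 °C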

[2] = S. cerevisiae growth inhibition in restrictive medium, OD615, pilot screen, restrictive growth control, yeast lifespan reduction project (AID 706;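 active = growth inhibition above a set limit, 3 SD over mean compound inhibition, in both replicates, cut at about 43% in these data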;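 also: modified DeaD lifespan yeast strain shifted to restrictive glucose medium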); details: OD615, 48 h, at 10 µM, stronger effect = higher value
In short: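 System: Engineered S. cerevisiae DeaD strain | Buffer or medium: Glucose-based CSMM-D restrictive medium | Schedule: 4 h pre-incubation, 48 h exposure at 30 °C | Technique: Optical density at 615 nm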

[3] = doxorubicin toxicity protection in MRP-1 cells – H69AR cells, CellTiter-Glo, duplicate, MRP-1 activator project, pilot screen (AID 807); details: H69AR viability with doxorubicin, CellTiter-Glo luminescence; at 10 µM; stronger effect = higher value;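 also: compound pretreatment 18-22 h then 72 h combined with doxorubicin; 0% = doxorubicin alone and 100% = vehicle without doxorubicin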
[4] = viability of HCT116 without oncogenic beta-catenin – human colon tumor cells, pilot screen (AID 823;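 active = cell viability at or below a set limit in both duplicate runs, the limit being the all-compound median minus 4 SD, cut at about 23% in these data, passing the limit was not always enough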;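 also: 0% = wells killed by 20 µM Hyamine and 100% = untreated DMSO cell wells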); details: HCT116 beta-catenin knockout viability, CellTiter-Glo, 60 h; at 10 µM; stronger effect = lower value
[5] = viability of PTEN-null HCT116 cells – cell-based, HCT116 clonal line, CellTiter-Glo, pilot screen (AID 824;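 active = viability at or below 27.92% in each of two runs, the all-compound median minus 4 SD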;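 also: 0% = 20 µM Hyamine control and 100% = vehicle cell control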); details: HCT116 PTEN-deleted viability, 60 h, at 10 µM, stronger effect = lower value
[6] = RAM pathway blockade in budding yeast – dse1pr::URA3 reporter, 5-FOA selection, pilot screen (AID 869;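 active = inhibition over a set limit, the all-compound mean plus 3 SD, in both replicate runs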;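 also: 0% = DMSO wells with no growth and 100% = 10 µM 1-NA-PP1 with full growth; RAM network block rescues cells from 5-FOA so hits raise OD615 growth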); details: S. cerevisiae dse1pr::URA3 5-FOA growth, OD615, 2 d; at 10 µM; stronger effect = higher value; strain carries analog-sensitive mutant Cbk1 kinase
[7] = RAM signaling pathway blockade in yeast – S. cerevisiae, Pdr1DBD-CYC8 efflux-inhibited sensitized strain, primary screen (AID 1298;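 active = RAM network inhibition above 8.4% in each of two replicates, 3 SD over the compound average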;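 also: 0% = DMSO untreated cells without growth and 100% = 10 µM 1-NA-PP1 full growth; higher means more yeast growth rescued from 5-FOA killing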); details: S. cerevisiae cbk1-as DSE1-URA3 strain, 5-FOA growth OD615, 2 d; at 50 µM; stronger effect = higher value

CN(C)S(=O)(=O)c1ccc(C(=O)Nc2ccc(Cl)cc2)cc1
inactive: growth inhibition [1] -3.1% | growth inhibition [2] -5.55% | viability increase [3] -1.63% | viability [4] 77.5% | viability [5] 88.8% | inhibition [6] 2.33% | RAM network inhibition [7] 3.74%

CCN(CC)CCCNC(=O)c1cc2c(-c3ccc(Cl)cc3)nn(C)c2s1
inactive: growth inhibition [1] 0.63% | growth inhibition [2] 17.3% | viability increase [3] -8.12% | inhibition [6] -0.18% | RAM network inhibition [7] -0.36%
active: viability [4] 1.68% | viability [5] 1.82%

CCOC(=O)c1c(C)c(-c2ccccc2)n(CC(=O)N2CCCC2)c1C
inactive: growth inhibition [1] -8.25% | growth inhibition [2] -12.4% | viability increase [3] -3.38% | viability [4] 87.6% | viability [5] 92.3% | inhibition [6] 1.31% | RAM network inhibition [7] 2.73%

COc1ccc(Cl)cc1NC(=O)Cn1c(=O)n2nc(C)nc2c2ccccc21
inactive: growth inhibition [1] -7.69% | growth inhibition [2] 3.31% | viability increase [3] -7.15% | viability [4] 90.9% | viability [5] 87.8% | inhibition [6] 0.175% | RAM network inhibition [7] 6.46%

CCCc1nc(N)nc2c1C(=O)CC(C)(C)C2
inactive: growth inhibition [1] -15.1% | growth inhibition [2] 3.37% | viability increase [3] -1.08% | viability [4] 89.4% | viability [5] 87.6% | inhibition [6] 1.54% | RAM network inhibition [7] 0.27%

Cn1c(=O)[nH]c(=O)c2c1nc(SCCN1CCOCC1)n2CCCc1ccccc1
inactive: growth inhibition [1] -6.32% | growth inhibition [2] -14.4% | viability increase [3] -3.69% | viability [4] 96.8% | viability [5] 85.5% | inhibition [6] 0.63% | RAM network inhibition [7] 4.46%

COC(=O)c1ccc(C2c3c(oc4ccccc4c3=O)C(=O)N2CCCN2CCOCC2)cc1 (configuration not stated)
inactive: growth inhibition [1] -2.57% | growth inhibition [2] -3.54% | viability increase [3] -4.63% | viability [4] 87.6% | viability [5] 82.9% | inhibition [6] 0.54% | RAM network inhibition [7] 0.48%

C=CCSc1nc2ccccc2c(=O)[nH]1
inactive: growth inhibition [1] -16.1% | growth inhibition [2] -8.26% | viability increase [3] -0.8% | viability [4] 105% | viability [5] 95.2% | inhibition [6] 2.91% | RAM network inhibition [7] 0.79%

COc1cc(C(=O)NCc2ccco2)c(Br)c(OC)c1OC
inactive: growth inhibition [1] -1.05% | growth inhibition [2] -12.5% | viability increase [3] -4.68% | viability [4] 98.3% | viability [5] 96% | inhibition [6] 0.865% | RAM network inhibition [7] -0.16%

Cc1cc(SCC(=O)c2ccccc2)n2nc(C)nc2n1
inactive: growth inhibition [1] -12.2% | growth inhibition [2] 0.305% | viability increase [3] -6.79% | viability [4] 89.8% | viability [5] 87% | inhibition [6] 2.91% | RAM network inhibition [7] 2.67%

CCc1ccc(C2CC(c3ccc(Cl)cc3)n3nc(N)nc3N2)cc1 (configuration not stated)
inactive: growth inhibition [1] 3.64% | growth inhibition [2] 17.7% | viability increase [3] 1.85% | viability [4] 101% | viability [5] 90.4% | inhibition [6] 1.53% | RAM network inhibition [7] 2.02%

O=C1c2ccccc2C(=O)N1CCc1nc2ccccc2c(=O)n1Cc1ccco1
inactive: growth inhibition [1] -8.88% | growth inhibition [2] -1.42% | viability increase [3] -3.47% | viability [4] 89.7% | viability [5] 88.6% | inhibition [6] 1.29% | RAM network inhibition [7] 1.59%

O=C(Cn1cc2c(n1)CCCC2)Nc1cc(-c2cccc(Cl)c2)no1
inactive: growth inhibition [1] 3.94% | growth inhibition [2] 3.73% | viability increase [3] 0.67% | viability [4] 99.2% | viability [5] 87.2% | inhibition [6] 0.9% | RAM network inhibition [7] 2.24%

Cc1ccc2oc(=O)c3cc(C(=O)N4CCN(c5ncccn5)CC4)sc3c2c1
inactive: growth inhibition [1] -7.63% | growth inhibition [2] -1.9% | viability increase [3] -3.11% | viability [4] 107% | viability [5] 98.1% | inhibition [6] 1.62% | RAM network inhibition [7] 2.64%

Cn1c(=O)c2c(nc(CN3CCOCC3)n2CCCO)n(C)c1=O
inactive: growth inhibition [1] -5.86% | growth inhibition [2] -3.44% | viability increase [3] -0.74% | viability [4] 102% | viability [5] 101% | inhibition [6] 1.76% | RAM network inhibition [7] 6.48%

COc1ccccc1N1CCN(c2cc(C)nc3nc(C)nn23)CC1
inactive: growth inhibition [1] -9.41% | growth inhibition [2] -13.6% | viability increase [3] -4.75% | viability [4] 85.7% | viability [5] 83.6% | inhibition [6] 2.03% | RAM network inhibition [7] -0.21%

O=C1CC(c2ccccc2)CN1S(=O)(=O)c1ccccc1 (configuration not stated)
inactive: growth inhibition [1] -1.7% | growth inhibition [2] 3.08% | viability increase [3] 0% | viability [4] 108% | viability [5] 97.8% | inhibition [6] 0.085% | RAM network inhibition [7] 1.71%

Cc1nn(C)c(C)c1NS(=O)(=O)c1ccccc1
inactive: growth inhibition [1] -9.1% | growth inhibition [2] -6.73% | viability increase [3] -0.34% | viability [4] 98% | viability [5] 88.4% | inhibition [6] 0.545% | RAM network inhibition [7] 6.15%

CCCOc1nc2c(c(=O)n(C)c(=O)n2C)n1CCC
inactive: growth inhibition [1] -7.2% | growth inhibition [2] -10.2% | viability increase [3] -2.13% | viability [4] 82.2% | viability [5] 86.6% | inhibition [6] 1.4% | RAM network inhibition [7] -0.88%

O=C1CN(C(=O)COC(=O)C2CC(=O)N(Cc3ccco3)C2)c2ccccc2N1 (configuration not stated)
inactive: growth inhibition [1] -12% | growth inhibition [2] -16.7% | viability increase [3] -2.08% | viability [4] 102% | viability [5] 104% | inhibition [6] 1.06% | RAM network inhibition [7] 4.09%

COc1ccc(C(=O)Nc2nncs2)cc1S(=O)(=O)N1CC(c2ccccc2)CC1=O (configuration not stated)
inactive: growth inhibition [1] -12.7% | growth inhibition [2] 18% | viability increase [3] 0.31% | viability [4] 101% | viability [5] 87% | inhibition [6] 0.92% | RAM network inhibition [7] 3.31%

CC1=NC2(CCCc3c2no[n+]3[O-])N(O)C1(C)C (configuration not stated)
inactive: growth inhibition [1] 6.66% | growth inhibition [2] 3.75% | viability increase [3] -1.89% | viability [4] 101% | viability [5] 98.7% | inhibition [6] 1.36% | RAM network inhibition [7] 1.51%

CCNC(=O)Cc1ccc(NS(=O)(=O)c2ccc(F)cc2)cc1
inactive: growth inhibition [1] -7.1% | growth inhibition [2] 13.8% | viability increase [3] -2.21% | viability [4] 100% | viability [5] 94.6% | inhibition [6] 0.34% | RAM network inhibition [7] 2.36%

COc1cccc(NC=C2C(=O)OC(C)(C)OC2=O)c1
inactive: growth inhibition [1] -11% | growth inhibition [2] -2.86% | viability increase [3] -1.97% | viability [4] 98.7% | viability [5] 106% | inhibition [6] 0.94% | RAM network inhibition [7] 2.55%

COc1cccc(N(CC(=O)Nc2cccc(C(C)=O)c2)S(C)(=O)=O)c1
inactive: growth inhibition [1] -9.21% | growth inhibition [2] -2.52% | viability increase [3] -0.61% | viability [4] 101% | viability [5] 93.7% | inhibition [6] 1.08% | RAM network inhibition [7] 5.87%

Cc1cc(C)nc(NS(=O)(=O)c2ccc(NC(=O)CCCN3C(=O)c4ccccc4C3=O)cc2)n1
inactive: growth inhibition [1] -7.67% | growth inhibition [2] -0.225% | viability increase [3] -1% | viability [4] 99.6% | viability [5] 100% | inhibition [6] 0.735% | RAM network inhibition [7] 3.72%

CC(C)(C)c1ccc(OCC(O)CS(=O)(=O)c2ccccn2)cc1 (configuration not stated)
inactive: growth inhibition [1] -20.8% | growth inhibition [2] -19.1% | viability increase [3] -0.66% | viability [4] 97.8% | viability [5] 94.5% | inhibition [6] -0.5% | RAM network inhibition [7] 4.16%

CCC(=O)Nc1nnc(-c2ccc(OC)cc2)o1
inactive: growth inhibition [1] -8.21% | growth inhibition [2] -11.8% | viability increase [3] -1.1% | viability [4] 103% | viability [5] 98.4% | inhibition [6] 1.01% | RAM network inhibition [7] -0.04%

COc1ccc(C)cc1S(=O)(=O)N1CCN(S(=O)(=O)c2cc(C)ccc2OC)C(C)C1 (configuration not stated)
inactive: growth inhibition [1] -8.75% | growth inhibition [2] -8.42% | viability increase [3] -3.35% | viability [4] 88.7% | viability [5] 85.6% | inhibition [6] 2.99% | RAM network inhibition [7] 2.61%

COc1ccc(C(=O)NCc2cn3ccsc3n2)cc1OC
inactive: growth inhibition [1] -9.73% | growth inhibition [2] -1.42% | viability increase [3] -1.54% | viability [4] 105% | viability [5] 94.6% | inhibition [6] 2.29% | RAM network inhibition [7] 2.63%

CCCc1cc(C(=O)Nc2sc(C)c(CC)c2C#N)no1
inactive: growth inhibition [1] -6.42% | growth inhibition [2] -11.2% | viability increase [3] 2.26% | viability [4] 102% | viability [5] 101% | inhibition [6] 1.42% | RAM network inhibition [7] 0.53%

NC(=O)SCC(=O)Nc1ccc(Cl)c(Cl)c1
inactive: growth inhibition [1] -0.33% | growth inhibition [2] 4.16% | viability increase [3] -7.83% | viability [4] 38% | viability [5] 42.8% | inhibition [6] 2.52% | RAM network inhibition [7] 4.56%

CCc1nc(N(CC)CC)c2oc3ccccc3c2n1
inactive: growth inhibition [1] -2.86% | growth inhibition [2] -35.2% | viability increase [3] -4.87% | viability [4] 75.5% | viability [5] 71% | inhibition [6] -0.16% | RAM network inhibition [7] 1.04%

COc1ccc(C2C(C(=O)N3CCN(c4ccccc4)CC3)c3ccccc3C(=O)N2C)cc1 (configuration not stated)
inactive: growth inhibition [1] -13.4% | growth inhibition [2] -17.6% | viability increase [3] -4.08% | viability [4] 69.6% | viability [5] 74.9% | inhibition [6] 2.13% | RAM network inhibition [7] 2.38%

CN(C)c1nc(Oc2ccc(C(=O)OCC(=O)Nc3ccccc3)cc2)nc(N(C)C)n1
inactive: growth inhibition [1] 5.09% | growth inhibition [2] 5.01% | viability increase [3] -3.31% | viability [4] 95.6% | viability [5] 94.3% | inhibition [6] 2.15% | RAM network inhibition [7] 1.24%

CC(C)Oc1cc(O)c2c(=O)c(-c3ccc(O)cc3)coc2c1
inactive: growth inhibition [1] -14.2% | growth inhibition [2] -15.1% | viability increase [3] -6.33% | viability [4] 79.8% | viability [5] 64.5% | inhibition [6] 0.605% | RAM network inhibition [7] -3.3%
